VLA-4 inh – inhibition in a human VLA-4 binding assay; VLA-4 expressing cells, ligand binding flow cytometry; inhibition, % (about 7 µM as worked out from the volumes in the protocol); 330,000 compounds, 0.2% hits; AID 2557; in the data active means inhibition above about 50%
NR2E3 ag-1 – agonists of human NR2E3 nuclear receptor. Q9Y5X4. CHO-S Gal4-NCOR/VP16-NR2E3 two-hybrid, luciferase. inhibition of corepressor binding, % at 3.98 µM. 360,000 compounds, 0.35% hits;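 active means inhibition above the mean of all tested compounds plus 3 SD, cut at about 70% in these data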;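 further: 0% = DMSO with NR2E3 transfected cells and 100% = cells lacking NR2E3 construct; higher means lower luciferase signal from less NR2E3 corepressor binding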
NR2E3 ag-2 – agonists of human nuclear receptor NR2E3. inhibition of corepressor binding, % at 4.78 µM. 320,000 compounds, 0.12% hits. Q9Y5X4. AID 2300. GST-NR2E3/biotin-RetCOR TR-FRET, 1536-well;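 active means percent inhibition above the cutoff of mean plus 3 SD of all tested compounds, set per screening campaign, cut at about 20% in these data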;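 further: 0% = DMSO wells and 100% = biotin wells as full block of FRET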
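Format: 1536-well format; test system: GST-NR2E3 and biotin-RetCOR proteins; read-out basis: percent inhibition of TR-FRET ratio; timing: 5 h incubation at 4 °C; detection: time-resolved FRET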
NR1D1 modulator – modulators of human Rev-erb alpha DNA binding; P20393; Rev-erbα–FITC-DNA binding, fluorescence polarization, 90 min; activity, % at 10 µM; 370,000 compounds, 0.79% hits;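 active means activity above about 14%, limit read from the data; passing the limit was not always enough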;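 further: 0% = DMSO wells with 35 nM protein and 100% = DMSO wells with 750 nM protein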
Target sequence (P20393 whole entry, looked up): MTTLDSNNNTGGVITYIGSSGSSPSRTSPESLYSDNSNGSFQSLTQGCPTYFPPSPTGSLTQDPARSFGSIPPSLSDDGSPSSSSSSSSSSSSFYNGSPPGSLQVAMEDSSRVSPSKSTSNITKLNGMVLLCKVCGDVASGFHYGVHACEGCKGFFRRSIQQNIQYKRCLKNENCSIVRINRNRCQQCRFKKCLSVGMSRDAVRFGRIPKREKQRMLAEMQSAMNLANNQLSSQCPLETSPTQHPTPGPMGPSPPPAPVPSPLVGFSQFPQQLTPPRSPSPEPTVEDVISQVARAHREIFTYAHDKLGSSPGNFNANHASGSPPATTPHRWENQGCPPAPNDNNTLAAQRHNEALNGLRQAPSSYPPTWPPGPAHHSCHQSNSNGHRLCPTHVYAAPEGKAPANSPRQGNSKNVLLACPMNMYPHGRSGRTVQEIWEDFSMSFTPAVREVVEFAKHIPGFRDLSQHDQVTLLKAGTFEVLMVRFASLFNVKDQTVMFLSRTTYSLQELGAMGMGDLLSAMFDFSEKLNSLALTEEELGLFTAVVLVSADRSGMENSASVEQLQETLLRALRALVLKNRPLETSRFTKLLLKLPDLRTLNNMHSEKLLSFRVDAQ
PG9 Ab binder – small molecules binding HIV-1 gp120 antibody PG9 | AID 624416 | 360,000 compounds, 0.43% hits | TR-FRET gp120-PG9 antibody binding | inhibition, % at 6.7 µM; in the data active means inhibition above about 8.5%
PG9 bind confirm – PG9 antibody binding, confirmed. TR-FRET PG9 antibody binding, biochemical. shares compounds with PG9 Ab binder. 1,500 compounds, 90% hits. inhibition, % at 6.7 µM; in the data active means inhibition above about 9%
PGV04 counter – counter-screen for PG9 binders: binding control antibody PGV04; TR-FRET PGV04 antibody-gp120 binding, biochemical; shares compounds with PG9 Ab binder; inhibition, % at 6.7 µM; AID 651604; 1,500 compounds, 95% hits; in the data active means inhibition above about 9.5%
Active calls of the source: *; i = inactive; . = not tested or not shown. Rows were chosen to be rich in hits. Some 1.6% of all compounds tested hit in one or more screens of this group.

SMILES	VLA-4 inh	NR2E3 ag-1	NR2E3 ag-2	NR1D1 modulator	PG9 Ab binder	PG9 bind confirm	PGV04 counter
CC(C)Oc1ccc(C(=O)Nc2ccc(NC(=O)c3ccco3)c(Cl)c2)cc1	-1.2	-43.0	3.8	8.3	11.2*	15.8*	23.4*
COc1ccccc1-c1c(C(F)(F)F)oc2cc(OCC(=O)Nc3ccccc3C(F)(F)F)ccc2c1=O	15.8	-15.0	-2.6	2.2	12.3*	20.0*	36.6*
COc1ccc(/C=C/C(=O)OCC(=O)Nc2c(C)cccc2C)cc1	-18.1	-27.3	-0.5	3.8	0.5	.	.
CCc1cc2cc(C(=O)N3CCN(c4ccccc4)CC3)sc2s1	-3.4	8.4	2.3	5.8	20.2*	36.4*	39.7*
CCOC(=O)c1cnc(SCC(=O)Nc2ccc(NC(C)=O)c(OC)c2)nc1N	-5.4	3.6	0.7	-0.4	-2.4	.	.
Cc1cc(Nc2ccccc2)n(-c2ccccc2)n1	-1.7	-1.2	3.4	4.9	-2.1	.	.
CN(c1ccc(C(=O)COC(=O)C2CC2)cc1)S(C)(=O)=O	12.2	-37.3	.	3.7	13.7*	18.1*	20.2*
COc1ccc(CCNC(=O)c2ccc3ccccc3n2)cc1OC	23.5	-21.7	5.6	-2.2	-0.2	.	.
Cn1nc(CC(=O)N2CCN(c3ccccc3)CC2)c2ccccc2c1=O	2.4	-15.9	3.5	1.3	-1.1	.	.
CCCCNS(=O)(=O)c1ccc2nc(-c3cccnc3)cc(C(=O)NCCCOC)c2c1	-1.2	9.1	-1.7	-0.1	11.3*	12.6*	14.8*
C/C(=N\Nc1nc2ccccc2s1)c1ccc(Br)s1	21.8	-30.6	0.7	5.7	-0.9	.	.
O=C(OCc1ccccc1)/C(=C/c1ccccc1Cl)NC(=O)c1ccco1	1.0	-9.4	0.4	1.1	-0.6	.	.
CN(C(=O)COc1cc(=O)n(C)c2ccccc12)c1ccc(Cl)cc1	15.4	-7.9	1.7	2.1	0.5	.	.
N#Cc1cc2cc3c(cc2nc1SCC(=O)N1CCCC1)OCCO3	0.1	-82.1	-0.8	.	.	.	.
O=C(O)Cn1c2c(c3ccccc31)CSc1ccc(Cl)cc1-2	9.1	-29.0	8.4	9.2	16.6*	10.2*	13.7*
Cc1ccc(-n2c(COc3ccccc3)nnc2SCC(=O)Nc2ccccc2-c2ccccc2)cc1	.	.	.	-6.3	.	.	.
COc1cccc(/C=C2\CC3(OC(=O)c4ccco4)CCCN2C3)c1 (stereo not drawn)	.	.	.	11.6	.	.	.
CC(C)c1nc2sc3c(=O)[nH]cnc3c2c2c1CCC2	18.9	6.8	5.2	6.3	9.6*	19.6*	26.2*
COC(=O)/C(=N/Nc1ccccc1OC)N1CCCc2ccccc21	7.8	-33.4	0.1	2.4	-2.0	.	.
Cn1c(/C=C/c2ccc(Br)cc2)nc2ccccc2c1=O	8.5	-67.2	0.5	14.3	45.5*	14.9*	28.8*
NNc1nnc2c3cc(F)ccc3n(Cc3ccccc3)c2n1	4.4	-28.2	1.5	3.5	-1.3	.	.
O=S(=O)(O)c1ccccc1O	.	.	.	-2.9	.	.	.
CCOCCCn1c(SCC(=O)Nc2ccc(OC)cc2)nc2ccccc2c1=O	1.5	-13.4	2.5	4.2	47.9*	47.5*	54.7*
COc1ccc(C=Nn2c(-c3ccccc3F)n[nH]c2=S)cc1OCc1ccccc1	.	.	.	0.7	.	.	.
COc1cccc2cc(C(=O)Nc3cccnc3N3CCOCC3)c(=O)oc12	-11.3	24.8	-3.1	-4.8	9.7*	4.0	7.2
SMILES	VLA-4 inh	NR2E3 ag-1	NR2E3 ag-2	NR1D1 modulator	PG9 Ab binder	PG9 bind confirm	PGV04 counter
CC(OC(=O)/C(C#N)=C/c1ccc(N(C)C)cc1)C(=O)N(C)c1ccccc1 (stereo not drawn)	-9.5	9.0	1.0	12.4	-0.2	.	.
CC(C)(C)c1ccc(C(=O)Nc2ccc(Cl)cc2)cc1	8.9	-82.0	4.2	-4.0	8.6*	15.7*	17.8*
COc1ccc(-c2c(Sc3ccccc3)c3cc(-c4ccc(OC)c(F)c4)ccc3n2C)cc1	.	8.0	.	2.7	26.5*	-12.6	36.0*
O=C(COC(=O)c1cc2ccccc2oc1=O)Nc1ccc(F)cc1F	6.8	-24.8	-1.2	1.3	15.2*	16.3*	47.9*
CC(C)(N[C@@H](Cc1ccccc1)C(=O)NCCc1c[nH]c2ccccc12)C(=O)NC1CCCCC1	.	.	.	-6.0	.	.	.
C#CCOCCOCCOCCNc1nc(N2CCN(C(=O)Cn3cc(CCCN=C(N)N)nn3)CC2)nc(N2CCN(C(=O)[C@H](Cc3ccc(O)cc3)n3cc(CCO)nn3)CC2)n1	.	.	.	-0.7	.	.	.
O=C(CCc1ccccc1)N[C@H]1[C@H](OC(=O)c2cnccn2)CCC[C@@]12C(=O)N(Cc1ccccc1)c1ccccc12	.	.	.	-4.8	.	.	.
Cc1ccc2c(Cl)c(C(=O)Nc3ccc4c(c3)OCO4)sc2c1	7.2	-69.2	-5.9	11.0	14.4*	26.4*	52.8*
COc1cccc(NC(=O)CSc2nc3scc(C)c3c(=O)[nH]2)c1	10.5	-13.7	3.1	7.6	25.7*	28.9*	43.0*
Cc1cc(N=Cc2c(O)ccc3cc(Br)ccc23)no1	6.8	9.0	16.1	1.3	9.1*	7.2	10.4*
O=C(O)CSc1c2c(nc3cc(C(=O)Nc4cccc(C(F)(F)F)c4)ccc13)CCC2	-2.2	4.2	5.9	-3.2	15.9*	32.5*	54.4*
C[C@@H]1[C@@H](O)C[C@@]2(C[C@H](O)c3cc(Cl)ccc3O2)O[C@H]1c1ccccc1Cl	.	.	.	2.2	.	.	.
O=C(Nc1nc2ncccn2c1-c1ccc(F)cc1)C1CC1	.	.	.	-1.3	.	.	.
COc1ccc(CCn2c(SCC(=O)Nc3cc(C)on3)nc3ccsc3c2=O)cc1OC	-10.8	4.0	1.1	11.9	35.6*	45.7*	55.9*
COCOc1ccc(/C=C/C(=O)c2c(OCOC)cc(OCOC)c(CC=C(C)C)c2O)cc1OCOC	6.0	-3.5	0.9	.	.	.	.
COc1cccc(CCc2nnc(CCC(=O)N3CCN(Cc4ccccn4)CC3)o2)c1	-6.8	-19.0	-1.4	0.4	-2.2	.	.
O=C(O)C1CCC(Cn2c(SCc3cc(=O)n4cc(Br)ccc4n3)nc3ccsc3c2=O)CC1 (stereo not drawn)	8.1	1.6	5.5	8.2	21.6*	29.8*	49.6*
Cc1ccc(-n2c(SCC(N)=O)nc3c(c2=O)C2(CCCC2)Cc2ccccc2-3)cc1	-2.1	-1.6	10.3	-2.5	10.9*	23.1*	32.4*
Nc1nc(NC(=O)c2ccc(F)cc2)ns1	-8.4	10.1	-2.1	-5.3	-1.1	.	.
Cc1onc(-c2c(F)cccc2Cl)c1C(=O)Nc1nnc(-c2ccccc2)s1	-2.0	-9.9	2.8	-1.3	9.6*	15.2*	22.9*
O=C(Nc1ccc(N2C(=O)C3CCCCC3C2=O)cc1Cl)c1cccs1 (stereo not drawn)	21.4	-23.4	-1.9	8.3	18.2*	30.1*	45.7*
CCN1C(=O)/C(=C/C=C2\C=CN(CC)c3ccccc32)SC1=S	27.1	1.0	-7.5	2.2	-14.0	.	.
CSc1cc(-c2ccc(Cl)cc2)c(C(=O)NC(C)C)s1	2.2	-6.9	-3.8	3.7	17.7*	8.5	13.4*
